≈ marks a conversion by molar mass, not a printed value.

Usually IC50 stands for the concentration that inhibits the measured activity by half. The term MIC denotes the smallest concentration in the dilution series that meets the test's criterion for growth inhibition.

Test [1] is described as follows: Cytotoxicity against human HeLa cells assessed as decrease in cell viability after 6 days by MTT assay. The format is functional, cell-based. Conditions: 144 h. In outline:
(§1)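 Cell lines from College of Pharmacy, Hebei University, grown in DMEM with 5% fetal bovine serum at 37 °C under 5% CO2. Viability read by MTT method, IC50 values derived. Epirubicin served as positive control.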
(Tetrazolium dyes change colour on reduction, which living cells bring about.)

Test [2] has as its system Colletotrichum truncatum. Put plainly: Antifungal activity against Colletotrichum capsici after 4 to 14 days by serial dilution method. The format is functional. The procedure, abridged: (§2)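 Fungal strains kept on potato dextrose agar. Antifungal activity tested following NCCLS recommendations, with MIC values as the read-out. Prochloraz served as positive control.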
A short description of test [3]: Antifungal activity against Exserohilum turcicum after 4 to 14 days by serial dilution method. The format is functional. Conditions: Setosphaeria turcica. In outline: as §2
A short description of test [4]: Antifungal activity against Bipolaris oryzae after 4 to 14 days by serial dilution method. The format is functional. The procedure, abridged: (§3)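 Fungus maintained on potato dextrose agar. Antifungal activity determined as MIC following NCCLS (National […] for Clinical Laboratory Standards) recommendations, with prochloraz as the reference antifungal.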
The test system of test [5] is Alternaria citri. Put plainly: Antifungal activity against Alternaria citri after 4 to 14 days by serial dilution method. The format is functional. In outline: as §3
Test [6] can be described thus: Antifungal activity against Phytophthora parasitica var. nicotianae after 4 to 14 days by serial dilution method. The format is functional. In outline:
as §2

Test [7] is described as follows: Cytotoxicity against human MCF7 cells assessed as decrease in cell viability after 6 days by MTT assay. The format is functional, cell-based. The conditions noted are these: MCF7, 144 h. The procedure, abridged:
as §1

The nature of test [8]: Antifungal activity against Pestallozzia theae after 4 to 14 days by serial dilution method. The format is functional. The procedure, abridged:
as §2

In test [9] the test system is Alternaria brassicicola. Nature of the test: Antifungal activity against Alternaria brassicicola after 4 to 14 days by serial dilution method. The format is functional. In outline: as §2
The nature of test [10]: Cytotoxicity against human A549 cells assessed as decrease in cell viability after 6 days by MTT assay. It is filed as functional, cell-based. The conditions noted are these: A549, 144 h. The procedure, abridged:
as §1

A short description of test [11]: Antifungal activity against Ceratocystis paradoxa moreau after 4 to 14 days by serial dilution method. It is filed as functional. Conditions: Thielaviopsis. In outline: as §2
A short description of test [12]: Antifungal activity against Diaporthe medusaea nitschke after 4 to 14 days by serial dilution method. The format is functional. Conditions: Diaporthe rudis. The procedure, abridged: as §2

`COc1cc(CCc2cc(O)cc(O)c2)ccc1O` [TRISTIN]: the IC50 in test [1], in [7] and in test [10] was greater than 10 µM throughout. For the same molecule, the MIC in test [2] turned out to be 96.2 µM (≈ 25 µg/mL); in [3], 385 µM (≈ 100 µg/mL); in test [4], 96.2 µM (≈ 25 µg/mL); in test [5], 96.2 µM (≈ 25 µg/mL); in [6] it was 385 µM (≈ 100 µg/mL); in [8], 96.2 µM (≈ 25 µg/mL). The MIC in test [9] was 192 µM (≈ 50.1 µg/mL); in test [11], 96.2 µM (≈ 25 µg/mL); in [12], 192 µM (≈ 50.1 µg/mL).

Regarding `COC1=CC(=O)c2c(ccc3cc(O)c(O)cc23)C1=O`, the IC50 in test [1], in [7] and in test [10] was greater than 10 µM each time. Moreover, the minimum inhibitory concentration (MIC) in test [2], in [3], in test [4], in test [5], in [6] and in test [8] was greater than 400 µM each time. Further, the MIC in test [9], in [11] and in test [12] was greater than 400 µM in each case.

Take `COc1cc(O)c2c(c1)CCc1cc(O)c(-c3cc4cccc(O)c4c4c(OC)cc(O)cc34)cc1-2`: the concentration for half-maximal inhibition (IC50) in [1], in test [7] and in [10] was greater than 10 µM throughout. The MIC in [2], in test [3], in test [4], in test [5], in test [6] and in [8] was greater than 400 µM in each case. Also, the MIC in [9], in test [11] and in test [12] was greater than 400 µM in each case.

On to `COc1cc(O)c2c(c1)CCc1cccc(O)c1-2`, for which the IC50 in [1], in test [7] and in test [10] was greater than 10 µM each time. Also, the MIC in [2], in [3], in test [4], in test [5], in test [6] and in test [8] was greater than 400 µM throughout. Further, the MIC in test [9], in test [11] and in test [12] was greater than 400 µM in each case.

Regarding `COc1cc(O)cc2ccc3c(-c4c(O)cc(OC)c5c4ccc4cccc(O)c45)ccc(O)c3c12`, the IC50 in test [1], in test [7] and in test [10] was greater than 10 µM each time. The MIC in test [2], in [3], in test [4], in test [5], in test [6] and in test [8] was greater than 400 µM throughout. Also, the MIC in [9], in test [11] and in test [12] was greater than 400 µM in each case.

For `COc1cc(O)cc2ccc3cccc(O)c3c12` [MOSCATIN], the IC50 in [1], in [7] and in test [10] was greater than 10 µM throughout. Further, the MIC in [2], in test [3], in [4], in [5], in [6] and in test [8] was greater than 400 µM in each case. The MIC in test [9], in [11] and in test [12] was greater than 400 µM throughout.

For the molecule `COc1cc(O)c2c(c1-c1c(OC)cc(O)c3c1CCc1cc(O)ccc1-3)CCc1cc(O)ccc1-2`, the IC50 in test [1], in [7] and in test [10] was greater than 10 µM each time. The MIC in test [2], in test [3], in test [4], in [5], in test [6] and in test [8] was greater than 400 µM in each case. The MIC in [9], in [11] and in test [12] was greater than 400 µM in each case.

Consider `COc1c(O)cc2c(c1OC)-c1ccc(O)cc1CC2` [ERIANTHRIDIN], for which the IC50 in [1], in [7] and in [10] was greater than 10 µM throughout. The MIC in test [2], in test [3], in test [4], in test [5], in test [6] and in [8] was greater than 400 µM in each case. For the same molecule, the MIC in test [9], in test [11] and in test [12] was greater than 400 µM throughout.

Take `COc1cc(O)c2c(c1)CCc1cc(O)c(-c3c(O)c4cccc(O)c4c4c(OC)cc(OC)cc34)cc1-2`: the IC50 in [1], in test [7] and in [10] was greater than 10 µM each time. In addition, the MIC in [2], in [3], in test [4], in [5], in test [6] and in [8] was greater than 400 µM in each case. Also, the MIC in [9], in test [11] and in [12] was greater than 400 µM in each case.

In the case of `COc1cc(O)cc(CCc2cccc(O)c2)c1` [BATATASIN III], the IC50 in test [1], in test [7] and in test [10] was greater than 10 µM each time. Besides, the MIC was 102 µM (≈ 25 µg/mL) in [2]; 102 µM (≈ 25 µg/mL) in test [3]; 102 µM (≈ 25 µg/mL) in test [4]; 102 µM (≈ 25 µg/mL) in test [5]; 205 µM (≈ 50.1 µg/mL) in test [6]; 205 µM (≈ 50.1 µg/mL) in test [8]. Further, the minimum inhibitory concentration (MIC) was found to be 102 µM (≈ 25 µg/mL) in test [9], 102 µM (≈ 25 µg/mL) in test [11] and 205 µM (≈ 50.1 µg/mL) in [12].

`Oc1cccc(CCc2cc(O)cc(O)c2)c1`: the IC50 in test [1], in test [7] and in test [10] was greater than 10 µM each time. The minimal inhibitory concentration (MIC) in [2] was found to be 109 µM (≈ 25 µg/mL); in test [3], 109 µM (≈ 25 µg/mL); in test [4] it was 109 µM (≈ 25 µg/mL); in test [5], 109 µM (≈ 25 µg/mL); in [6], 218 µM (≈ 50.1 µg/mL); in [8], 217 µM (≈ 50.1 µg/mL). Also, the MIC was greater than 400 µM in [9], 109 µM (≈ 25 µg/mL) in test [11] and 217 µM (≈ 50.1 µg/mL) in test [12].

As to `COc1cc(O)c2c(c1)CCc1cc(Oc3cc(OC)c(O)c4c3CCc3cc(O)ccc3-4)ccc1-2`, the IC50 in test [1], in test [7] and in [10] was greater than 10 µM throughout. The MIC in test [2], in test [3], in [4], in test [5], in test [6] and in test [8] was greater than 400 µM each time. Further, the MIC in [9], in test [11] and in test [12] was greater than 400 µM each time.

Source of the values: ChEMBL document CHEMBL3860028, “Bioactive Phenanthrene and Bibenzyl Derivatives from the Stems of Dendrobium nobile” (J Nat Prod, 2016).
